Test results from ChEMBL document CHEMBL1157149, “Phosphonate-linked pyrrolo[2,1-c][1,4]benzodiazepine conjugates: synthesis, DNA-binding affinity and cytotoxicity” (2008).
Blank lines part the entries; values can stand above or below the molecule they belong to. The source made the active and inactive calls. The calls are words filed in the database; no cut-off is given here.

Key:
[1] = target: T1, Type II restriction enzyme BamHI (Bacillus amyloliquefaciens) (UniProt P23940); assay: Inhibition of BamH1 assessed as inhibition of pBR322 DNA cleavage
T1 sequence (whole entry): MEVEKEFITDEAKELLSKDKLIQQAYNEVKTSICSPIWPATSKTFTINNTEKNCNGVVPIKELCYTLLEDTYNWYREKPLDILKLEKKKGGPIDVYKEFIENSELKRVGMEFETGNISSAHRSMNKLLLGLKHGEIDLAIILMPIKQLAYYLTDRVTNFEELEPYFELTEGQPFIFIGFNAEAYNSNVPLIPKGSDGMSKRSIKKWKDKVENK
How it was run: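 PBD stocks were 100 μM in DMSO. Plasmid pBR322 (500 ng, single BamHI site) was preincubated with compound in 16 μL for 16 h at 37 °C. BamHI (20 U) and its buffer were then added to 20 μL, and digestion ran 1 h at 37 °C. Cut and uncut forms were resolved on 1% agarose in TAE (80 V, 2 h) and stained with ethidium bromide.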

DNA = assay: Binding affinity to calf thymus DNA assessed as change in thermal stability at pH 7.0 after 18 hrs by thermal denaturation assay; format: nucleic-acid assay; settings: Bos taurus
How it was run: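 CT-DNA duplex at 100 µM (in phosphate) with ligand at 20 µM (1:5 ligand/DNA molar ratio) in 10 mM sodium phosphate, 1 mM EDTA, pH 7.00; compound added from concentrated MeOH solution. Incubated at 37 °C for 18 h. Absorbance at 260 nm followed while heating at 1 °C/min over 40–90 °C. Tm taken from dA260/dT derivative maxima; ΔTm relative to DNA alone.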

[2] = Cytotoxicity against human DWD cells after 48 hrs by SRB method
MCF7 = assay: Cytotoxicity against human MCF7 cells after 48 hrs by SRB method; settings: MCF7, 48 h
SiHa = assay: Cytotoxicity against human SiHa cells after 48 hrs by SRB method
KB = assay: Cytotoxicity against human KB cells after 48 hrs by SRB method
COLO 205 = assay: Cytotoxicity against human Colo205 cells after 48 hrs by SRB method; settings: COLO 205, 48 h
SR = assay: Cytotoxicity against human SR cells after 24 hrs by SRB method; format: functional
[3] = Cytotoxicity against human lung cancer cells after 24 hrs by SRB method; format: functional; settings: Cancer cell lines
RPMI-8226 = assay: Cytotoxicity against human RPMI8226 cells after 24 hrs by SRB method; format: functional; settings: RPMI-8226, 24 h
[4] = Cytotoxicity against human leukemia cells after 48 hrs by SRB method; settings: Leukemia cell
PC-3 = assay: Cytotoxicity against human PC3 cells after 48 hrs by SRB method; settings: PC-3, 48 h
CCRF-CEM [5] = assay: Cytotoxicity against human CCRF-CEM cells after 24 hrs by SRB method; format: functional
[6] = Cytotoxicity against human CNS cancer cells after 48 hrs by SRB method; settings: Cancer cell lines
[7] = Cytotoxicity against human GURAV cells after 48 hrs by SRB method
[8] = Cytotoxicity against human colon cancer cells after 24 hrs by SRB method; format: functional; settings: Cancer cell lines
A549 = assay: Cytotoxicity against human A549 cells after 48 hrs by SRB method; settings: A549, 48 h
HL-60 = assay: Cytotoxicity against human HL60 cells after 48 hrs by SRB method; settings: HL-60, 48 h
K562 = assay: Cytotoxicity against human K562 cells after 48 hrs by SRB method; settings: K562, 48 h
[9] = Cytotoxicity against human leukemia cells after 24 hrs by SRB method; format: functional; settings: Leukemia cell, read-out: pTGI (converted)
A2780 = assay: Cytotoxicity against human A2780 cells after 48 hrs by SRB method; settings: A2780, 48 h
[10] = Cytotoxicity against human breast cancer cells after 24 hrs by SRB method; format: functional; settings: Cancer cell lines
MOLT-4 = assay: Cytotoxicity against human MOLT4 cells after 24 hrs by SRB method; format: functional; settings: MOLT-4, 24 h
[11] = Cytotoxicity against human renal cancer cells after 24 hrs by SRB method; format: functional; settings: Cancer cell lines
CCRF-CEM [12] = assay: Cytotoxicity against human CCRF-CEM cells after 48 hrs by SRB method; settings: read-out: pLC50 (the source's name) (converted)
[13] = Cytotoxicity against human prostate cancer cells after 24 hrs by SRB method; format: functional; settings: Cancer cell lines
[14] = Cytotoxicity against human melanoma cancer cells after 24 hrs by SRB method; format: functional; settings: Melanoma cell
[15] = Cytotoxicity against human ovarian cancer cells after 24 hrs by SRB method; format: functional; settings: Cancer cell lines
[16] = read-out: pLC50 (the source's name) (converted)

Activity [1]: Active
ΔTm (DNA): 9 °C
Compound: CCOP(=O)(CCN1CCN(CCCOc2cc3c(cc2OC)C(=O)N2CCC[C@H]2C=N3)CC1)OCC

Compound: CCOP(=O)(CCCOc1cc2c(cc1OC)C(=O)N1CCC[C@H]1C=N2)OCC
GI50 [2]: 2.2 µM
ΔTm (DNA): 4.5 °C
GI50 (MCF7): 2.02 µM
GI50 (SiHa): 2.1 µM
GI50 (KB): 2.11 µM

Compound: COc1cc2c(cc1O)N=C[C@@H]1CCCN1C2=O
ΔTm (DNA): 0.7 °C

Compound: CCOP(=O)(CCN1CCN(CCCCCOc2cc3c(cc2OC)C(=O)N2CCC[C@H]2C=N3)CC1)OCC
Activity [1]: Active
GI50 (COLO 205): 1.87 µM
GI50 (SR): 1.38 µM
CC50 (SR; [16]): 30.9 µM
TGI (SR; read-out: pTGI (converted)): 4.27 µM
GI50 [3]: 10 µM
CC50 [3, 16]: 100 µM
TGI ([3]; read-out: pTGI (converted)): 45.7 µM
ΔTm (DNA): 7.2 °C
GI50 (RPMI-8226): 2.29 µM
CC50 (RPMI-8226; [16]): > 100 µM
GI50 [4]: 1.95 µM
CC50 [4, 16]: 100 µM
GI50 (PC-3): 1.98 µM
GI50 (CCRF-CEM [5]): 1.91 µM
GI50 [6]: 3.02 µM
CC50 [6, 16]: 89.1 µM
TGI ([6]; read-out: pTGI (converted)): 30.2 µM
GI50 [7]: 0.17 µM
GI50 [8]: 10 µM
CC50 [8, 16]: 93.3 µM
TGI ([8]; read-out: pTGI (converted)): 46.8 µM
GI50 (A549): 2.64 µM
GI50 (HL-60): 1.82 µM
CC50 (HL-60; [16]): > 100 µM
TGI (HL-60; read-out: pTGI (converted)): 8.32 µM
GI50 (K562): 2.34 µM
CC50 (K562; [16]): > 100 µM
TGI (K562; read-out: pTGI): > 100 µM
TGI [9]: 12.3 µM
GI50 (MCF7): 2.01 µM
GI50 (A2780): 0.17 µM
GI50 (SiHa): 0.21 µM
GI50 [10]: 5.62 µM
CC50 [10, 16]: 95.5 µM
TGI ([10]; read-out: pTGI (converted)): 33.1 µM
GI50 (MOLT-4): 2.14 µM
CC50 (MOLT-4; [16]): > 100 µM
TGI (MOLT-4; read-out: pTGI (converted)): 6.31 µM
GI50 (KB): 1.92 µM
GI50 [11]: 9.77 µM
CC50 [11, 16]: 95.5 µM
TGI ([11]; read-out: pTGI (converted)): 53.7 µM
CC50 (CCRF-CEM [12]): > 100 µM
GI50 [13]: 17.8 µM
CC50 [13, 16]: 100 µM
TGI ([13]; read-out: pTGI (converted)): 63.1 µM
GI50 [14]: 7.76 µM
CC50 [14, 16]: 81.3 µM
TGI ([14]; read-out: pTGI (converted)): 30.2 µM
GI50 [15]: 13.8 µM
CC50 [15, 16]: 100 µM
TGI ([15]; read-out: pTGI (converted)): 55 µM

Compound: CCOP(=O)(CCCN1CCN(CCCCCOc2cc3c(cc2OC)C(=O)N2CCC[C@H]2C=N3)CC1)OCC
Activity [1]: Active
GI50 (COLO 205): 2.39 µM
GI50 [2]: 0.18 µM
ΔTm (DNA): 10 °C
GI50 (PC-3): 30.5 µM
GI50 [7]: 2.18 µM
GI50 (MCF7): 2.21 µM
GI50 (A2780): 2.02 µM
GI50 (SiHa): 2.46 µM

ΔTm (DNA): 7.1 °C
Compound: CCOP(=O)(CCCN1CCN(CCCCOc2cc3c(cc2OC)C(=O)N2CCC[C@H]2C=N3)CC1)OCC

ΔTm (DNA): 6.9 °C
Compound: COc1cc2c(cc1OCCCN1CCN(C)CC1)N=C[C@@H]1CCCN1C2=O

Activity [1]: Active
ΔTm (DNA): 9.9 °C
Compound: CCOP(=O)(CCCN1CCN(CCCOc2cc3c(cc2OC)C(=O)N2CCC[C@H]2C=N3)CC1)OCC

Compound: COc1cccc2c1C(=O)c1c(O)c3c(c(O)c1C2=O)C[C@@](O)(C(=O)CO)C[C@@H]3O[C@H]1C[C@H](N)[C@H](O)[C@H](C)O1 [DOXORUBICIN]
GI50 (COLO 205): 0.14 µM
GI50 [2]: 0.11 µM
GI50 [7]: 0.17 µM
GI50 (MCF7): 0.18 µM
GI50 (A2780): 0.17 µM
GI50 (SiHa): 0.18 µM
GI50 (KB): 0.17 µM
